The results in this text go back to PMC4733660 (Organic & biomolecular chemistry, 2010).

What all share (type): biochemical
One test deals with T1, JMJD2E (Homo sapiens, UniProt B2RXH2).
T1 sequence (B2RXH2 1-506): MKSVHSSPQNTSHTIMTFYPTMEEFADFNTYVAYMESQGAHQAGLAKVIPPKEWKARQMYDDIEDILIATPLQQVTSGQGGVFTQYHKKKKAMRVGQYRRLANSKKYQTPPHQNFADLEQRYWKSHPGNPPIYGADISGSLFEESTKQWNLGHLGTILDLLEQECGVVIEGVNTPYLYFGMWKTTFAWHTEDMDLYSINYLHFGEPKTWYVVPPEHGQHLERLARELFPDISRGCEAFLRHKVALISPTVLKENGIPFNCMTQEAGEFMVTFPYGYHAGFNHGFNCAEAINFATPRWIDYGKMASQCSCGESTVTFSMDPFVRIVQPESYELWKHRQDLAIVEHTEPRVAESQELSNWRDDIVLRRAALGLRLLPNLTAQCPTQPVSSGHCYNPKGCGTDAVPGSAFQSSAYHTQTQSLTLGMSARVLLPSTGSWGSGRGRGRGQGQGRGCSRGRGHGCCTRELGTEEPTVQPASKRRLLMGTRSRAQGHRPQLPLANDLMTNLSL
In words: FDH-coupled spectrophotometric turnover assay of JMJD2E. Conditions: for JMJD2E Residual Activity (%): enzyme concentration 400 nM, 200 μM compound concentration.

A further test addresses PHD2 (Homo sapiens, UniProt Q9GZT9). As to the kind of experiment: PHD2 fluorescence-based. The conditions noted are these: for PHD2 Residual Activity (%): HTRF-based assay, enzyme concentration 20 nM, 400 μM compound concentration; for PHD2 inhibition (in words): 400 μM inhibitor concentration.
The target in test [1] is T2, formaldehyde dehydrogenase (FDH) (Pseudomonas putida, UniProt P46154).
T2 sequence (P46154 1-399): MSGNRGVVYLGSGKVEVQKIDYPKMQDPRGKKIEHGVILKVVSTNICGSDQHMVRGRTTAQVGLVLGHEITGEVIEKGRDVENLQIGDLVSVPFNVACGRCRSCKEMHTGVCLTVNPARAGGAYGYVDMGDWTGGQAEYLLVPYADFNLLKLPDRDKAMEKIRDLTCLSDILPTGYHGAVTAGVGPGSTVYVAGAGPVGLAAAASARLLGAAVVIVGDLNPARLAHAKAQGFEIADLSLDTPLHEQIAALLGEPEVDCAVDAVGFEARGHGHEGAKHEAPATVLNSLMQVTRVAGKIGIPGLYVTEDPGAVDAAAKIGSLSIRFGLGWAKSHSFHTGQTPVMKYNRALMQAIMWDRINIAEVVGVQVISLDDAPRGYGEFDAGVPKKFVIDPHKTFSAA
In words: FDH counterscreen, spectrophotometric assay. The conditions noted are these: enzyme concentration 50 μM, 200 μM compound concentration. Summed up:
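Counterscreen run on the coupling enzyme alone to exclude false JMJD2E hits from FDH inhibition. FDH turnover of formaldehyde with NAD+ followed spectrophotometrically. Enzyme 50 μM; test compound at 200 μM; activity expressed as residual % of uninhibited FDH.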

Read-outs that look alike come from different tables or passages of the source.

Chain of PHD2 (Q9GZT9 whole entry): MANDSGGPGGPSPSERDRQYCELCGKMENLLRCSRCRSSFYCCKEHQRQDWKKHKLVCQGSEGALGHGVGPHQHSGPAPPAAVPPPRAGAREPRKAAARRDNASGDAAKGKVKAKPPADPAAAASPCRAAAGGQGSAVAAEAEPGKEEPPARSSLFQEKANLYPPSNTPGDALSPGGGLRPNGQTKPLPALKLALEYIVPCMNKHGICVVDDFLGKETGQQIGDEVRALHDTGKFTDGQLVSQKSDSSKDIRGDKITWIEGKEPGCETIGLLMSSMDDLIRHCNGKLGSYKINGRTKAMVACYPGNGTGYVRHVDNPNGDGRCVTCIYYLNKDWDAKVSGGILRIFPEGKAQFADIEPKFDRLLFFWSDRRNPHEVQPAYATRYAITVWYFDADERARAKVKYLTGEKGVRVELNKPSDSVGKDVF

As to `O=C(O)c1ccnc(C(=O)O)c1` [Compound 5, 2,4-pyridine dicarboxylic acid, reference compound], the “JMJD2E Residual Activity (%)” value on JMJD2E (FDH-coupled assay) came to 0%. Moreover, the “PHD2 Residual Activity (%)” value on PHD2 is 22%. Besides, the “FDH Residual Activity (%)” value in test [1] is 100%.
`O=C(O)c1ccnc(C(=O)O)c1Oc1ccccc1` [Compound 36, 3-Phenoxypyridine-2,4-dicarboxylic acid]: at JMJD2E (FDH-coupled assay), the “JMJD2E inhibition (in words)” value is “inactive” and the “JMJD2E Residual Activity (%)” value came to 48%. On PHD2, the “PHD2 inhibition (in words)” value is “inactive” and the “PHD2 Residual Activity (%)” value is reported as 88%. Further, in test [1], the “FDH Residual Activity (%)” value was found to be 91%.
On to `O=C(O)c1ccnc(C(=O)O)c1-c1ccccc1` [Compound 34, 3-Phenylpyridine-2,4-dicarboxylic acid], for which the “JMJD2E Residual Activity (%)” value on JMJD2E (FDH-coupled assay) worked out at 84%. Besides, the “PHD2 Residual Activity (%)” value on PHD2 came out at 100%. Moreover, the “FDH Residual Activity (%)” value in test [1] is given as 100%.
In the case of `Nc1c(C(=O)O)ccnc1C(=O)O` [Compound 50, 3-amino-2,4-PDCA], on JMJD2E (FDH-coupled assay), the “JMJD2E inhibition (in words)” value was “highly active”. For the same compound, on JMJD2E (read-out: JMJD2E IC50, FDH-coupled assay), the IC50 is ~0.1 µM. At PHD2, the “PHD2 Residual Activity (%)” value is given as 23%.
On to `O=C(O)c1ccnc(C(=O)O)c1Nc1ccccc1` [Compound 37, 3-(Phenylamino)pyridine-2,4-dicarboxylic acid], for which, at JMJD2E (FDH-coupled assay), the “JMJD2E inhibition (in words)” value was “potent” and the “JMJD2E Residual Activity (%)” value came out at 0%. For the same compound, at PHD2, the “PHD2 inhibition (in words)” value is “do not inhibit PHD2” and the “PHD2 Residual Activity (%)” value is 100%. The “FDH Residual Activity (%)” value in test [1] worked out at 83%.
Turning to `O=C(O)c1ccnc(C(=O)O)c1/C=C/c1ccccc1` [Compound 35, (E)-3-Styrylpyridine-2,4-dicarboxylic acid], the IC50 on JMJD2E amounted to 66 µM. At JMJD2E (FDH-coupled assay), the “JMJD2E inhibition (in words)” value is “some recovery of inhibitory potency” and the “JMJD2E Residual Activity (%)” value was 25%. Besides, the “PHD2 Residual Activity (%)” value on PHD2 was 85%. For the same compound, the “FDH Residual Activity (%)” value in test [1] was 87%.
